Experimental data from ChEMBL document CHEMBL1687707, “Changes in the plasmodial surface anion channel reduce leupeptin uptake and can confer drug resistance in Plasmodium falciparum-infected erythrocytes” (Antimicrob Agents Chemother, 2008).
The source made the active and inactive calls. The rule behind the calls is not given here.

How the values were obtained:
Plasmodium falciparum [1] = test: Antimicrobial activity against leupeptin resistant-Plasmodium falciparum HB3-leuR1 mutant infected in erythrocytes assessed as growth inhibition after 72 hrs by SYBR Green I-based fluorescence assay; format: functional, organism-based; details: HB3-leuR1, 72 h
In short: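 Sorbitol-synchronized cultures seeded at 0.2–0.5% parasitemia, 5% hematocrit in RPMI 1640/25 mM HEPES/2% serum/hypoxanthine. Incubated 72 h at 37°C in 5% O₂-5% CO₂. Freeze-thaw, then SYBR green I, 30 min dark, fluorescence 485/528 nm. Triplicate means with background subtracted (20 μM chloroquine-killed cultures). IC50 by nonlinear fit, three or more experiments.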

Plasmodium falciparum [2] = test: Antimicrobial activity against wild type Plasmodium falciparum HB3 infected in erythrocytes assessed as growth inhibition after 72 hrs by SYBR Green I-based fluorescence assay; format: functional, organism-based; details: HB3, 72 h
Plasmodium falciparum [3] = test: Antimicrobial activity against wild type Plasmodium falciparum HB3 infected in erythrocytes assessed as growth inhibition after 5 days by SYBR Green I-based fluorescence assay; details: HB3, 5 days
Plasmodium falciparum [4] = test: Antimicrobial activity against leupeptin resistant-Plasmodium falciparum HB3-leuR1 mutant infected in erythrocytes assessed as growth inhibition after 5 days by SYBR Green I-based fluorescence assay; details: HB3-leuR1, 5 days
Plasmodium falciparum [5] = test: Reduction in hemozoin production in leupeptin resistant-Plasmodium falciparum HB3-leuR1 mutant infected in erythrocytes at 50 uM for 18 hrs by absorbance scan at 400 nm
Falcipain 2 [6] = target: Falcipain 2 (Plasmodium falciparum, UniProt Q9N6S8); test: Inhibition of Cysteine protease falcipain-2 in Plasmodium falciparum HB3-leuR1 mutant infected erythrocytes by Z-Phe-Arg-AMC substrate hydrolysis assay
In short: (§1)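 Soluble extracts from trophozoite-infected erythrocytes enriched to 95–99% parasitemia (Percoll-sorbitol). Adjusted to 40 μg/ml protein in 0.1 M sodium acetate pH 5.5 with 10 mM DTT, with or without leupeptin. Prewarmed to 37°C; 50 μM Z-Phe-Arg-AMC added; fluorescence 353/442 nm read every 2 min. Rates by regression over 10–90 min, triplicate. K0.5 fit with Hill coefficient 1.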

[7] = target: T1, Cysteine protease falcipain-3 (Plasmodium falciparum) (UniProt Q9NAW4); test: Inhibition of Cysteine protease falcipain-3 in Plasmodium falciparum HB3 infected erythrocytes assessed as slowing of substrate hydrolysis by Z-Phe-Arg-AMC substrate hydrolysis assay; in short: as §1
T1 sequence (whole entry): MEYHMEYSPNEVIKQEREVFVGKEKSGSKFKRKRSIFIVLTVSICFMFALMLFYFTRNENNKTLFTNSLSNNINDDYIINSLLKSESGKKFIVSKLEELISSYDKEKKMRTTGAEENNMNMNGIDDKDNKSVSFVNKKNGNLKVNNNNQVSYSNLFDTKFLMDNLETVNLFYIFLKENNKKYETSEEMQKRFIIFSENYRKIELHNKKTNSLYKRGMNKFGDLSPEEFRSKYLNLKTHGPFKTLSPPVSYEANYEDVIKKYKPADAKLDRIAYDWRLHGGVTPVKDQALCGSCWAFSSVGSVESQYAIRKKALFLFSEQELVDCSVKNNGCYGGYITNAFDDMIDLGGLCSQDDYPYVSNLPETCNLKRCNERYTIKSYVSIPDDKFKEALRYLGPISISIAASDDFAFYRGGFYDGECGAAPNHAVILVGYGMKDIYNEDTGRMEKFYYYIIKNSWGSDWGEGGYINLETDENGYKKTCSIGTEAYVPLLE

[8] = Activity of PSAS assessed as channel-mediated drug uptake measured by inhibition of papain-mediated substrate hydrolysis by Plasmodium falciparum HB3 infected erythrocyte cytosol harvested from cells incubated at 40 uM for 15 mins in presence og PSAC antagonist NPF1 by Z-Phe-Arg-AMC substrate hydrolysis assay; format: functional
In short: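 Erythrocyte cytosol was released with 0.05% saponin, and 10⁸-cell equivalents were incubated with 150 ng/ml papain and 10 mM DTT at pH 5.5. Z-Phe-Arg-AMC (50 μM) hydrolysis was read every 2 min for 10 min, given as percent inhibition; four experiments.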

[9] = Inhibition of PSAC-mediated sorbitol uptake in erythrocytes infected with Plasmodium falciparum HB3 at 50 uM; format: cell-based
In short: (§2)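 Percoll-sorbitol-enriched trophozoite-infected cells were washed in PBS, then suspended at 0.5% hematocrit in 280 mM sorbitol, 20 mM sodium HEPES and 0.1 mg/ml BSA, pH 7.4, with PSAC antagonists. Osmotic lysis kinetics gave half-times, and K0.5 was fitted by nonlinear least squares.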

Plasmodium falciparum [10] = test: Induction of parasite morphology changes in leupeptin resistant-Plasmodium falciparum HB3-leuR1 mutant infected in erythrocytes assessed as occurrence of enlarged digestive vacuoles by transmission electron microscopy; format: functional, organism-based
Plasmodium falciparum [11] = test: Induction of parasite morphology changes in wild type Plasmodium falciparum HB3 infected in erythrocytes assessed as occurrence of enlarged digestive vacuoles by transmission electron microscopy; format: functional, organism-based
In short: (§3)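 For electron microscopy, infected erythrocytes were cultured with 100 μM leupeptin for 6 h. They were fixed overnight at 4°C in 2.5% glutaraldehyde/4% paraformaldehyde in 0.1 M cacodylate pH 7.4, postfixed in osmium tetroxide/ferricyanide and stained with uranyl acetate. Samples were Spurr-embedded, and thin sections were lead/uranyl stained and imaged at 80 kV.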

[12] = target: T2, Falcipain 2 (Plasmodium falciparum) (UniProt Q9N6S8); test: Inhibition of Cysteine protease falcipain-2 in Plasmodium falciparum HB3-leuR1 mutant infected erythrocytes assessed as slowing of substrate hydrolysis by Z-Phe-Arg-AMC substrate hydrolysis assay; in short: as §1
T2 sequence (whole entry): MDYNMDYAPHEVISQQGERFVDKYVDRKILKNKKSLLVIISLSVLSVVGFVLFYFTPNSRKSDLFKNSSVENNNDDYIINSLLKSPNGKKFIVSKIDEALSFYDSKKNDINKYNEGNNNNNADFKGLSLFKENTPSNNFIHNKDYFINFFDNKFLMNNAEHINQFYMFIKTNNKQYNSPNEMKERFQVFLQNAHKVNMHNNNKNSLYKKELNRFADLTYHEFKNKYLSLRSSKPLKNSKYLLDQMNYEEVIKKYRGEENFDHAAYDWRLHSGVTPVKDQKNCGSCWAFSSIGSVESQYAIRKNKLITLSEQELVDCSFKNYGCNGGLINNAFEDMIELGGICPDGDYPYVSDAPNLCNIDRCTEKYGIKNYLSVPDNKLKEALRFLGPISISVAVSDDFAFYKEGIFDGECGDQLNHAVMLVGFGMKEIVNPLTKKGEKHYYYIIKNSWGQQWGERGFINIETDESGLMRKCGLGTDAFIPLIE

[13] = target: T3, Cysteine protease falcipain-3 (Plasmodium falciparum, UniProt Q9NAW4); test: Inhibition of Cysteine protease falcipain-3 in Plasmodium falciparum HB3 infected erythrocytes by Z-Phe-Arg-AMC substrate hydrolysis assay
T3 sequence (Q9NAW4 whole entry): T1 sequence (whole entry)
In short: (§4)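 Soluble extracts came from trophozoite-infected cells enriched to 95–99% parasitemia. They were set at 40 μg/ml protein in 0.1 M sodium acetate pH 5.5 with 10 mM DTT and leupeptin, prewarmed to 37°C, then given 50 μM Z-Phe-Arg-AMC. Fluorescence (353/442 nm) was read every 2 min, with rates regressed over 10–90 min and triplicate means. K0.5 came from a 1:1 fit; n=4.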

[14] = Activity of PSAS assessed as channel-mediated drug uptake measured by inhibition of papain-mediated substrate hydrolysis by Plasmodium falciparum HB3 infected erythrocyte cytosol harvested from cells incubated at 40 uM for 15 mins by Z-Phe-Arg-AMC substrate hydrolysis assay
In short: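 They were counted, then lysed at 20% hematocrit with 0.05% saponin. Cytosol from 10⁸ cells went into pH 5.5 acetate with 10 mM DTT and 150 ng/ml papain, then 50 μM Z-Phe-Arg-AMC. Rates came from 353/442 nm readings over 10 min; four experiments.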

[15] = target: Cysteine protease falcipain-3 (Plasmodium falciparum, UniProt Q9NAW4); test: Inhibition of Cysteine protease falcipain-3 in Plasmodium falciparum HB3-leuR1 mutant infected erythrocytes by Z-Phe-Arg-AMC substrate hydrolysis assay; in short: as §1
Plasmodium falciparum [16] = test: Reduction in formation of hemozoin crystals in wild type Plasmodium falciparum HB3 infected in erythrocytes at 100 uM for 6 hrs by transmission electron microscopy; format: functional, organism-based; in short: as §3
Plasmodium falciparum [17] = test: Reduction in formation of hemozoin crystals in leupeptin resistant-Plasmodium falciparum HB3-leuR1 mutant infected in erythrocytes at 100 uM for 6 hrs by transmission electron microscopy; format: functional, organism-based
In short: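 Infected erythrocytes cultured with 100 μM leupeptin for 6 h. Fixed overnight at 4°C in 2.5% glutaraldehyde-4% paraformaldehyde in cacodylate pH 7.4. Postfixed in osmium tetroxide-ferricyanide, stained with uranyl acetate, embedded in Spurr's resin. Thin sections stained with uranyl acetate/lead citrate and imaged at 80 kV.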

Plasmodium falciparum [18] = test: Reduction in hemozoin production in wild type Plasmodium falciparum HB3 infected in erythrocytes at 50 uM for 18 hrs by absorbance scan at 400 nm
[19] = Activity of PSAS assessed as channel-mediated drug uptake measured by inhibition of papain-mediated substrate hydrolysis by leupeptin resistant-Plasmodium falciparum HB3-leuR1 infected erythrocyte cytosol harvested from cells incubated at 40 uM for 15 mins by Z-Phe-Arg-AMC substrate hydrolysis assay
Plasmodium falciparum [20] = test: Antimicrobial activity against leupeptin resistant-Plasmodium falciparum HB3-leuR1 mutant infected in erythrocytes assessed as growth inhibition after 72 hrs in presence of PSAC antagonist NPF1 by SYBR Green I-based fluorescence assay; format: functional, organism-based
In short: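 SYBR green I growth assay for 72 h at 37°C using serial dilutions of several fixed molar ratios of leupeptin and NPF-1. IC50 of each agent interpolated for each ratio and plotted as an isobologram. Background subtracted using chloroquine-killed cultures.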

[21] = Inhibition of PSAC-mediated sorbitol uptake in erythrocytes infected with leupeptin resistant-Plasmodium falciparum HB3-leuR1 at 50 uM; format: cell-based
Falcipain 2 [22] = target: T4, Falcipain 2 (Plasmodium falciparum, UniProt Q9N6S8); test: Inhibition of Cysteine protease falcipain-2 in Plasmodium falciparum HB3 infected erythrocytes by Z-Phe-Arg-AMC substrate hydrolysis assay; in short: as §4
T4 sequence (Q9N6S8 whole entry): T2 sequence (whole entry)

[23] = target: T2, Falcipain 2 (Plasmodium falciparum); test: Inhibition of Cysteine protease falcipain-2 in Plasmodium falciparum HB3 infected erythrocytes assessed as slowing of substrate hydrolysis by Z-Phe-Arg-AMC substrate hydrolysis assay; in short: as §1
[24] = target: T1, Cysteine protease falcipain-3 (Plasmodium falciparum); test: Inhibition of Cysteine protease falcipain-3 in Plasmodium falciparum HB3-leuR1 mutant infected erythrocytes assessed as slowing of substrate hydrolysis by Z-Phe-Arg-AMC substrate hydrolysis assay; in short: as §1
[25] = Inhibition of PSAC-mediated sorbitol uptake in erythrocytes infected with leupeptin resistant-Plasmodium falciparum HB3-leuR1 by osmotic lysis half-time determination assay; format: cell-based
[26] = Inhibition of single PSAC in erythrocytes infected with leupeptin resistant-Plasmodium falciparum HB3-leuR1 cell attached patch clamp method; format: cell-based
[27] = Inhibition of single PSAC in erythrocytes infected with Plasmodium falciparum HB3 at 100 to 5000 uM by cell attached patch clamp method; format: cell-based
In short: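 Cell-attached patch-clamp recordings were made on trophozoite-stage infected erythrocytes. Bath and pipette solutions were symmetric: 1,000 mM choline chloride, 115 mM NaCl, 10 mM MgCl₂, 5 mM CaCl₂ and 20 mM sodium HEPES, pH 7.4.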

[28] = Inhibition of PSAC-mediated sorbitol uptake in erythrocytes infected with Plasmodium falciparum HB3 at 100 to 5000 uM by osmotic lysis half-time determination assay; format: cell-based; in short: as §2

`C[C@@H]1CC[C@H]2[C@@H](C)C(=O)O[C@@H]3O[C@@]4(C)CC[C@@H]1[C@]32OO4` [ARTEMISININ] gave an IC50 (Plasmodium falciparum [1]) of 7.71 nM and an IC50 (Plasmodium falciparum [2]) of 8.36 nM.

`CN(CC[C@H](N)CC(=O)N[C@H]1C=C[C@H](n2ccc(N)nc2=O)O[C@@H]1C(=O)O)C(=N)N` [BLASTICIDIN_S] gave an IC50 (Plasmodium falciparum [3]) of 0.43 µM and an IC50 (Plasmodium falciparum [4]) of 1.15 µM.

`CC(C)C[C@H](NC(=O)[C@H]1O[C@@H]1C(=O)O)C(=O)NCCCCN=C(N)N` [E-64] showed an IC50 (Plasmodium falciparum [3]) of 3.69 µM and an IC50 (Plasmodium falciparum [4]) of 5.88 µM.

In the case of `CC(=O)N[C@@H](CC(C)C)C(=O)N[C@@H](CC(C)C)C(=O)N[C@H](C=O)CCCNC(=N)N` [LEUPEPTIN], the IC50 (Plasmodium falciparum [3]) is reported as 18 µM, the Activity (Plasmodium falciparum [5]) is reported as “inactive” and the IC50 (Falcipain 2 [6]) is reported as 98 nM. The inhibition [7] was “Active”, the Activity [8] was “inactive” and the inhibition [9] was “inactive”. The Activity (Plasmodium falciparum [10]) was “inactive”, the Activity (Plasmodium falciparum [11]) was “Active” and the inhibition [12] was “Active”. The IC50 [13] was 87 nM, the IC50 (Plasmodium falciparum [4]) was 74 µM and the Activity [14] was “Active”. For the same compound, the IC50 [15] was 98 nM, the Activity (Plasmodium falciparum [16]) was “Active” and the Activity (Plasmodium falciparum [17]) was “inactive”. For the same compound, the Activity (Plasmodium falciparum [18]) was “Active”, the Activity [19] was “inactive” and the “growth inhibition (GI)” value (Plasmodium falciparum [20]) was “inactive”. For the same compound, the inhibition [21] was “inactive”, the IC50 (Falcipain 2 [22]) was 87 nM and the inhibition [23] was “Active”. The inhibition [24] was “Active”.

Compound `CC(C)CC(=O)N[C@H](C(=O)N[C@H](C(=O)N[C@@H](CC(C)C)[C@@H](O)CC(=O)N[C@@H](C)C(=O)N[C@@H](CC(C)C)[C@@H](O)CC(=O)O)C(C)C)C(C)C` [PEPSTATIN] has an IC50 (Plasmodium falciparum [3]) of 39.2 µM and an IC50 (Plasmodium falciparum [4]) of 29.4 µM.

In the case of `O=C(CCc1ccc(O)cc1)c1c(O)cc(O)cc1O[C@@H]1O[C@H](CO)[C@@H](O)[C@H](O)[C@H]1O` [PHLORIZIN], the inhibition [25] is reported as “inactive”, the IC50 [26] is reported as 340 µM and the IC50 [27] is reported as 17 µM. For the same compound, the inhibition [28] was “Active”.

In the case of `C=C[C@H]1CN2CC[C@H]1C[C@H]2[C@H](O)c1ccnc2ccc(OC)cc12` [QUININE], the IC50 (Plasmodium falciparum [1]) is reported as 74 nM and the IC50 (Plasmodium falciparum [2]) is reported as 77.1 nM.
